Measurements from ChEMBL document CHEMBL3826936, “Alkyne-substituted diminazene as G-quadruplex binders with anticancer activities” (Eur J Med Chem, 2016).
The source made the active and inactive calls. The rule behind the calls is not given here.

How the values were obtained:
[1] = Stabilization of c-MYC Pu27 G-quadruplex DNA (unknown origin) assessed as inhibition of Taq polymerase-mediated polymerization/extension of Pu27 and Pu27rev oligomers at 10 uM preincubated for 6 hrs followed by Taq polymerase addition by PCR stop assay
[2] = Stabilization of c-MYC template Pu27-13,14 mutant DNA (unknown origin) assessed as inhibition of Taq polymerase-mediated polymerization/extension of Pu27-13,14 mutant and Pu27rev oligomers at 25 uM preincubated for 6 hrs followed by Taq polymerase addition by PCR stop assay
[3] = Stabilization of c-MYC template Pu27 mutant DNA (unknown origin) assessed as inhibition of Taq polymerase-mediated polymerization/extension of Pu27 mutant and Pu27rev oligomers at 1 to 25 uM preincubated for 6 hrs followed by Taq polymerase addition by PCR stop assay
[4] = Binding affinity to wild type c-MYC 24-mer G-quadruplex DNA (unknown origin) by isothermal titration calorimetry
[5] = Binding affinity to wild type Bcl2 27-mer G-quadruplex DNA (unknown origin) by isothermal titration calorimetry
[6] = Selectivity ratio of Kd for 8-bp AT rich duplex DNA (unknown origin) to Kd for wild type c-MYC 24-mer G-quadruplex DNA (unknown origin)
[7] = Selectivity ratio of Kd for 8-bp AT rich duplex DNA (unknown origin) to Kd for wild type Bcl2 27-mer G-quadruplex DNA (unknown origin)
[8] = Binding affinity to 8-bp AT rich duplex DNA (unknown origin) by isothermal titration calorimetry
[9] = Binding affinity to 5'-FAM/3'-TAMRA labeled c-MYC 22-mer G-quadruplex DNA (unknown origin) assessed as change in melting temperature at 4 uM after 12 hrs by TR-FRET assay
In short: (§1)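 Dual-labeled FAM/TAMRA oligos diluted to 800 nM in 60 mM potassium cacodylate (pH 7.2), annealed 10 min at 85 °C and cooled to room temperature. Mixed 1:1 with ligand at […] in the same buffer. Equilibrated at least 12 h at 4 °C. ΔT1/2 taken as melting temperature with minus without ligand, in triplicate, averaged.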

[10] = Binding affinity to 5'-FAM/3'-TAMRA labeled F21T 21-mer G-quadruplex DNA (unknown origin) assessed as change in melting temperature at 4 uM after 12 hrs by TR-FRET assay; in short: as §1
[11] = Binding affinity to 5'-FAM/3'-TAMRA labeled c-kit2 26-mer G-quadruplex DNA (unknown origin) assessed as change in melting temperature at 4 uM after 12 hrs by TR-FRET assay; in short: as §1
[12] = Binding affinity to 5'-FAM/3'-TAMRA labeled k-RAS21R 21-mer G-quadruplex DNA (unknown origin) assessed as change in melting temperature at 4 uM after 12 hrs by TR-FRET assay; in short: as §1
[13] = Binding affinity to 5'-FAM/3'-TAMRA labeled 26-mer duplex DNA (unknown origin) assessed as change in melting temperature at 4 uM after 12 hrs by TR-FRET assay
[14] = Antiproliferative activity against human OVCAR3 cells after 72 hrs by WST-1 assay; format: functional; conditions: OVCAR-3, 72 h
In short: (§2)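 Cells seeded in 96-well plates the afternoon before treatment, at numbers keeping them in log-phase growth; about 18 h later, compounds semi-serially diluted in DMSO then growth medium and added. Incubation 72 h, then WST-1 added and plates read after 4 more hours at 37 °C. GI50 derived from curve fits; viability expressed relative to DMSO control.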

[15] = Antiproliferative activity against human PC3 cells assessed as cell viability at 20 uM after 72 hrs by WST-1 assay relative to control; format: functional; conditions: PC-3, 72 h, read-out: Activity; in short: as §2
MDA-MB-231 [16] = experiment: Antiproliferative activity against human MDA-MB-231 cells assessed as cell viability at 20 uM after 72 hrs by WST-1 assay relative to control; format: functional; conditions: MDA-MB-231, 72 h, read-out: Activity; in short: as §2
[17] = Binding affinity to 5'-FAM/3'-TAMRA labeled c-MYC 22-mer G-quadruplex DNA (unknown origin) at 4 uM in presence of 26-mer duplex DNA by TR-FRET assay
[18] = Binding affinity to c-kit1 22-mer G-quadruplex DNA (unknown origin) at 150 uM incubated for 2 hrs by 1H NMR method
[19] = Binding affinity to c-MYC2345 G-quadruplex DNA (unknown origin) at 150 uM incubated for 2 hrs by 1H NMR method
[20] = Binding affinity to 8-bp AT rich duplex DNA (unknown origin) at 150 uM incubated for 2 hrs by 1H NMR method
[21] = Stabilization of c-MYC pu27 G-quadruplex DNA (unknown origin) assessed as inhibition of Taq polymerase-mediated polymerization/extension of Pu27 and Pu27rev oligomers at 100 uM preincubated for 6 hrs followed by Taq polymerase addition by PCR stop assay
[22] = Stabilization of c-MYC template Pu27-13,14 mutant DNA (unknown origin) assessed as inhibition of Taq polymerase-mediated polymerization/extension of Pu27-13,14 mutant and Pu27rev oligomers at 100 uM preincubated for 6 hrs followed by Taq polymerase addition by PCR stop assay
[23] = Stabilization of c-MYC template Pu27 mutant DNA (unknown origin) assessed as inhibition of Taq polymerase-mediated polymerization/extension of Pu27 mutant and Pu27rev oligomers at 1 to 100 uM preincubated for 6 hrs followed by Taq polymerase addition by PCR stop assay
[24] = target: Telomerase reverse transcriptase (Homo sapiens) (UniProt O14746); experiment: Inhibition of telomerase activity in human MDA-MB-231 cells using amplifour TS primer at 11 uM preincubated for 48 to 72 hrs followed by primer addition measured after 30 mins by fluorescence plate reader analysis relative to control; format: cell-based
Telomerase reverse transcriptase (Homo sapiens), sequence (O14746 whole entry): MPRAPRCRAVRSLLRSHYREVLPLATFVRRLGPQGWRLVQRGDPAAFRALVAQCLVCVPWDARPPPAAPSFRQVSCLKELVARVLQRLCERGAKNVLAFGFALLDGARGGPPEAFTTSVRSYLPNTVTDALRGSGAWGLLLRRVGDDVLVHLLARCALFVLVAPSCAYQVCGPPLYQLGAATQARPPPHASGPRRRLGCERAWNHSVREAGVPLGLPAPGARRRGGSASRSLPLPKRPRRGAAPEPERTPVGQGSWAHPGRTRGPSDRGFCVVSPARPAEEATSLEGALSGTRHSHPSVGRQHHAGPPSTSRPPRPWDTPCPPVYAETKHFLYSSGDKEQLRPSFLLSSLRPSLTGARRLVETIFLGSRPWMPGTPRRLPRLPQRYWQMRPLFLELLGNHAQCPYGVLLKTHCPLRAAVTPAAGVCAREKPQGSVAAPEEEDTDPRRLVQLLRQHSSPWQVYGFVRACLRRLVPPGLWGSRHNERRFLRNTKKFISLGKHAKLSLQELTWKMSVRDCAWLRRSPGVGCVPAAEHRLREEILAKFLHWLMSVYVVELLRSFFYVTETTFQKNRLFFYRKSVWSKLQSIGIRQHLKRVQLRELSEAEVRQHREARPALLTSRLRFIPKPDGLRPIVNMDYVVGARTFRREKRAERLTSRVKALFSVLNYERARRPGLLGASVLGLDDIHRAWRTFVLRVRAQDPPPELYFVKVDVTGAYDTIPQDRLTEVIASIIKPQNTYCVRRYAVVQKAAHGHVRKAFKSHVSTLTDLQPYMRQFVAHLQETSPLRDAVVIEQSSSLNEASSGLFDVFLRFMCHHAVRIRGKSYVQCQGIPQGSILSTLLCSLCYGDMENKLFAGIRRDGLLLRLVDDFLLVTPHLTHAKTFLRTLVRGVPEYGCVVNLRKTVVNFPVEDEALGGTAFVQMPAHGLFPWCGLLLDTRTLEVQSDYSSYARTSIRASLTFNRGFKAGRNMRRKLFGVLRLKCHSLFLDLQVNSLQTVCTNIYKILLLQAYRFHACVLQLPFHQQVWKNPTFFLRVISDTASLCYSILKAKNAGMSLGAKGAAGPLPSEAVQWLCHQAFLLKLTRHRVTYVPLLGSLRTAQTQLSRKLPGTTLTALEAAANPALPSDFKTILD
In short: (§3)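 MDA-MB-231 seeded at 2 × 10^5 cells per T-25 flask the evening before, then treated with vehicle or compound for 48 or 72 h. Harvested cells lysed in CHAPS buffer with RNase inhibitor, 30 min on ice; supernatant kept after 12,000 × g spin. TRAPeze XL fluorescence assay used 1000 cell-equivalents, 30 min at 30 °C; TPG units from product/internal-standard ratio; inhibition relative to untreated cells.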

[25] = target: Telomerase reverse transcriptase (Homo sapiens) (UniProt O14746); experiment: Inhibition of telomerase activity in human MDA-MB-231 cells using amplifour TS primer preincubated for 48 to 72 hrs followed by primer addition measured after 30 mins by fluorescence plate reader analysis relative to control; format: cell-based
In short: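 MDA-MB-231 cells, 2 × 10⁵ per T-25 flask, were treated the next morning with vehicle or compound at 0.5×, 1×, 2× or 4× GI50. After 48 or 72 h they were lysed in CHAPS buffer with RNase inhibitor on ice for 30 min. Lysate (1000 cell-equivalents) went into a fluorescent TRAP reaction at 30 °C for 30 min. TPG units were taken against an internal standard, and inhibition was expressed relative to untreated cells.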

MDA-MB-231 [26] = experiment: Binding affinity to c-MYC G-quadruplex DNA in human MDA-MB-231 cells assessed as inhibition of c-MYC protein expression at 27.25 uM incubated for 6 hrs by Western blot analysis relative to control; format: cell-based
In short: (§4)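 MDA-MB-231 cells, grown in DMEM with 10% heat-inactivated FBS at 37 °C and 5% CO2, exposed for 6 or 24 h; DMSO vehicle as comparator. Cells harvested, PBS-washed, lysed in RIPA with protease inhibitors. Blots probed with c-MYC antibody (1:1000) and HRP anti-rabbit IgG (1:10,000), β-actin as loading control. Densitometry given as percent of vehicle at each time point.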

MDA-MB-231 [27] = experiment: Binding affinity to c-MYC G-quadruplex DNA in human MDA-MB-231 cells assessed as inhibition of c-MYC protein expression at 27.25 uM incubated for 24 hrs by Western blot analysis relative to control; format: cell-based; in short: as §4
[28] = Antiproliferative activity against human PC3 cells after 72 hrs by WST-1 assay; format: functional; conditions: PC-3, 72 h; in short: as §2
MDA-MB-231 [29] = experiment: Antiproliferative activity against human MDA-MB-231 cells after 72 hrs by WST-1 assay; format: functional; conditions: MDA-MB-231, 72 h; in short: as §2
[30] = Antiproliferative activity against human bone marrow cells after 72 hrs by WST-1 assay; format: cell-based, Bone marrow cell
In short: (§5)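 Cells seeded the afternoon before treatment at densities giving log-phase growth; about 18 h later compounds, semi-serially diluted in DMSO then growth medium, were added. After 72 h WST-1 was added, with a further 4 h at 37 °C before plate reading. GI50 values were calculated from the curves. NBM was grown in RPMI; MCR5A was handled per ATCC.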

[31] = Antiproliferative activity against human MCR5A cells after 72 hrs by WST-1 assay; format: cell-based; in short: as §5
MDA-MB-231 [32] = experiment: Cytotoxicity against human MDA-MB-231 cells assessed as reduction in cell viability at 27.25 uM after 24 hrs by […]; conditions: mda-mb-231, 24 h
[33] = Antiproliferative activity against human bone marrow cells assessed as cell viability at 20 uM after 72 hrs by WST-1 assay relative to control; format: cell-based; conditions: read-out: Activity; in short: as §2
[34] = Antiproliferative activity against human MCR5A cells assessed as cell viability at 20 uM after 72 hrs by WST-1 assay relative to control; format: cell-based; conditions: read-out: Activity; in short: as §2
[35] = target: Telomerase reverse transcriptase (Homo sapiens) (UniProt O14746); experiment: Inhibition of telomerase activity in human MDA-MB-231 cells using amplifour TS primer at 12.4 uM preincubated for 48 hrs followed by primer addition measured after 30 mins by fluorescence plate reader analysis relative to control; format: cell-based; in short: as §3
[36] = target: Telomerase reverse transcriptase (Homo sapiens) (UniProt O14746); experiment: Inhibition of telomerase activity in human MDA-MB-231 cells using amplifour TS primer at 12.4 uM preincubated for 72 hrs followed by primer addition measured after 30 mins by fluorescence plate reader analysis relative to control; format: cell-based; in short: as §3
MDA-MB-231 [37] = experiment: Binding affinity to c-MYC G-quadruplex DNA in human MDA-MB-231 cells assessed as inhibition of c-MYC protein expression at 19.5 uM incubated for 6 hrs by Western blot analysis relative to control; format: cell-based; in short: as §4
MDA-MB-231 [38] = experiment: Binding affinity to c-MYC G-quadruplex DNA in human MDA-MB-231 cells assessed as inhibition of c-MYC protein expression at 19.5 uM incubated for 24 hrs by Western blot analysis relative to control; format: cell-based; in short: as §4

ΔTm [9] [°C] | ΔTm [10] [°C] | ΔTm [11] [°C] | ΔTm [12] [°C] | ΔTm [13] [°C] | Activity [17] | Activity [18] | Activity [19] | Activity [20] | inhibition [21] | inhibition [22] | inhibition [23] | GI50 (MDA-MB-231 [29]) [µM] | Structure (SMILES) | GI50 [14] [µM] | GI50 [28] [µM] | further results
18.3 | 16.6 | 11.7 | 24.1 | 6.8 |  |  |  |  |  |  |  |  | N=C(N)c1ccc(/N=N/Nc2ccc(C(=N)N)cc2)cc1 [DIMINAZENE] | > 25 |  | inhibition [1]: Active; inhibition [2]: Active; inhibition [3]: Active; Kd [4]: 0.001 µM; Kd [5]: 0.001 µM; Selectivity ratio [6]: 1000; Selectivity ratio [7]: 1000; Kd [8]: 1 µM; viability at 20 µM [15]: ≥ 75%; viability at 20 µM (MDA-MB-231 [16]): ≥ 75%
8.6 | < 5 | 5.67 | 6.9 | < 5 | inactive | Active | Active | inactive | Active | inactive | inactive | 5.5 | N=C(N)c1ccc(/N=N/Nc2cccc(C#Cc3ccc(F)cc3)c2)cc1 | 5 | 5.3 | inhibition [24]: < 50%; inhibition [25]: Dose-dependent effect; inhibition (MDA-MB-231 [26]): 40%; inhibition (MDA-MB-231 [27]): 67%; GI50 at 72 h [30]: 5.6 µM; GI50 at 72 h [31]: 8.3 µM; Activity (MDA-MB-231 [32]): Toxic
8.8 | < 5 | 5.12 | 2.7 | < 5 | inactive | Active | Active | inactive | Active | inactive | inactive | 6.2 | N=C(N)c1ccc(/N=N/Nc2ccccc2C#Cc2ccc(F)cc2)cc1 | 9.5 | 7.4 | viability at 72 h, 20 µM [33]: ≥ 75%; viability at 72 h, 20 µM [34]: ≥ 75%; inhibition [35]: 20%; inhibition [36]: 30%; inhibition (MDA-MB-231 [37]): inactive; inhibition (MDA-MB-231 [38]): 100%
